Laboratory results taken from ChEMBL document CHEMBL1126705, “16 beta-([18F]fluoro)estrogens: systematic investigation of a new series of fluorine-18-labeled estrogens as potential imaging agents for estrogen-receptor-positive breast tumors” (J Med Chem, 1993).

Experiments:
[1] = biological target: T1, Estrogen receptor (Rattus norvegicus) (UniProt P06211+Q62986)
Rattus norvegicus [2] = assay: Tested in vivo for the biodistribution in rat ovaries at 1 hour after intravenous dose of 100 microCi of the drug and 15 ug of estradiol; type: ADME, organism-based, Female gonad
In short: (§1)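 Immature (25-day-old) female Sprague-Dawley rats, ether-anesthetized, given the fluorine-18-labeled estrogen by femoral vein injection in 10% ethanol saline. […] Other groups were killed by decapitation at 1 or 3 h. Blood and organs were weighed and gamma-counted. Data are % injected dose/g, mean ± SD, typically n = 5 per group.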

[3] = Partition coefficient (logP); type: physicochemical; conditions: octanol/water
In short: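 Octanol/water log P estimated from log k'w measured by reversed-phase HPLC (Minick method) on a C8 silica column.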

Rattus norvegicus [4] = assay: Tested in vivo for the biodistribution in rat uterus/muscle at 1 hour after intravenous dose of 100 microCi of the drug and 15 ug of estradiol; type: ADME, organism-based, Muscle tissue
In short: (§2)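 Female Sprague-Dawley rats, 25 days old (~40–53 g), ether-anesthetized, given the 18F-labeled estrogen iv via femoral vein in 10% ethanol saline. […] Others were sacrificed by decapitation at 1 or 3 h. Blood and organs were excised, weighed and gamma counted as % injected dose/g, mean ± SD, typically n = 5 (4–6).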

Rattus norvegicus [5] = assay: Tested in vivo for the biodistribution in rat liver at 1 hour after intravenous dose of 100 microCi of drug in 10%ethanol saline; type: ADME, organism-based
In short: as §1

Rattus norvegicus [6] = assay: Tested in vivo for the biodistribution in rat kidney at 1 hour after intravenous dose of 100 microCi of drug in 10%ethanol saline; type: ADME, organism-based
In short: (§3)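 Ether-anesthetized 25-day-old female Sprague-Dawley rats (~40–53 g) got the [18F] tracer in 10% ethanol saline via femoral vein. Rats were decapitated at 1 or 3 h, and blood and organs were weighed and gamma-counted. Values are % injected dose/g as mean ± SD, n = 5 per time point.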

Rattus norvegicus [7] = assay: Tested in vivo for the biodistribution in rat uterus/blood at 1 hour after intravenous dose of 100 microCi of drug in 10%ethanol saline; type: ADME, organism-based
In short: as §2

Rattus norvegicus [8] = assay: Tested in vivo for the biodistribution in blood of female rat at 1 hour after intravenous dose of 100 microCi of the drug and 15 u g of estradiol; type: ADME, organism-based
Rattus norvegicus [9] = assay: Tested in vivo for the biodistribution in rat kidney at 1 hour after intravenous dose of 100 microCi of the drug and 15 u g of estradiol; type: ADME, organism-based
Rattus norvegicus [10] = assay: Tested in vivo for the biodistribution in rat uterus/blood after 3 hours following an intravenous dose of 100 microCi of drug in 10%ethanol saline; type: ADME, organism-based
In short: as §2

Rattus norvegicus [11] = assay: Tested in vivo for the biodistribution in rat uterus/muscle at 1 hour after intravenous dose of 100 microCi of drug in 10%ethanol saline; type: ADME, organism-based, Muscle tissue
In short: as §2

Rattus norvegicus [12] = assay: Tested in vivo for the biodistribution in rat fat at 1 hour after intravenous dose of 100 microCi of drug in 10%ethanol saline; type: ADME, organism-based, Adipose tissue
In short: as §3

Rattus norvegicus [13] = assay: Tested in vivo for the biodistribution in blood of female rat at 1 hour after intravenous dose of 100 microCi of drug in 10%ethanol saline; type: ADME, organism-based
In short: as §3

Rattus norvegicus [14] = assay: Tested in vivo for the biodistribution in rat ovaries after 3 hours following an intravenous dose of 100 microCi of drug in 10%ethanol saline; type: ADME, organism-based, Female gonad
In short: as §1

Rattus norvegicus [15] = assay: Tested in vivo for the biodistribution in rat liver at 1 hour after intravenous dose of 100 microCi of the drug and 15 u g of estradiol; type: ADME, organism-based
In short: as §1

Rattus norvegicus [16] = assay: Tested in vivo for the biodistribution in rat liver after 3 hours following an intravenous dose of 100 microCi of drug in 10%ethanol saline; type: ADME, organism-based
In short: as §1

Rattus norvegicus [17] = assay: Tested in vivo for the biodistribution in rat uterus at 1 hour after intravenous dose of 100 microCi of drug in 10%ethanol saline; type: ADME, organism-based
In short: as §1

Rattus norvegicus [18] = assay: Tested in vivo for the biodistribution in rat muscle after 3 hours following an intravenous dose of 100 microCi of drug in 10%ethanol saline; type: ADME, organism-based, Muscle tissue
In short: as §1

Rattus norvegicus [19] = assay: Tested in vivo for the biodistribution in rat fat at 1 hour after intravenous dose of 100 microCi of the drug and 15 ug of estradiol; type: ADME, organism-based, Adipose tissue
Rattus norvegicus [20] = assay: Tested in vivo for the biodistribution in rat bone at 1 hour after intravenous dose of 100 microCi of drug in 10%ethanol saline; type: ADME, organism-based, Bone element
In short: as §3

Rattus norvegicus [21] = assay: Tested in vivo for the biodistribution in rat ovaries at 1 hour after intravenous dose of 100 microCi of drug in 10%ethanol saline; type: ADME, organism-based, Female gonad
In short: as §1

[22] = biological target: T2, Alpha-fetoprotein (Rattus norvegicus) (UniProt P02773); assay: Relative binding affinity for Alphafetoprotein
T2 sequence (whole entry): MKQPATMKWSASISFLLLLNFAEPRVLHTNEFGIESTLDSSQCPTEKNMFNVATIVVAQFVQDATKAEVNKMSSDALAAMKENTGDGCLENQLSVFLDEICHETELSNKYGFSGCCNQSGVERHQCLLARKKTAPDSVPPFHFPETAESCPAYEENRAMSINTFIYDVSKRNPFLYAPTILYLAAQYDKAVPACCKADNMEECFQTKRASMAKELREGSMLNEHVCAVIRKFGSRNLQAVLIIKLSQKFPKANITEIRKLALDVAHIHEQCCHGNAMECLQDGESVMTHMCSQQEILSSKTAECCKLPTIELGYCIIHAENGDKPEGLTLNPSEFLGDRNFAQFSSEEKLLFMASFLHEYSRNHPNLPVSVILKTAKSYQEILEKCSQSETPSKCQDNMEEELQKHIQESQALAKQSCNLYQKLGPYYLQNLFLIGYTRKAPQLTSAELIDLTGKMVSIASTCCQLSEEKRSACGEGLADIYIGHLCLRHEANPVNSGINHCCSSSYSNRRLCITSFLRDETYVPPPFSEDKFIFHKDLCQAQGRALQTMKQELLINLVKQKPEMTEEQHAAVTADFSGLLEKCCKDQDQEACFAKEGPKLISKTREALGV

Rattus norvegicus [23] = assay: Tested in vivo for the biodistribution in blood of female rat after 3 hours following an intravenous dose of 100 microCi of drug in 10%ethanol saline; type: ADME, organism-based
In short: as §3

Rattus norvegicus [24] = assay: Tested in vivo for the biodistribution in rat muscle at 1 hour after intravenous dose of 100 microCi of the drug and 15 ug of estradiol; type: ADME, organism-based, Muscle tissue
In short: as §1

Rattus norvegicus [25] = assay: Tested in vivo for the biodistribution in rat fat after 3 hours following an intravenous dose of 100 microCi of drug in 10%ethanol saline; type: ADME, organism-based, Adipose tissue
In short: as §3

[26] = biological target: T3, Sex hormone-binding globulin (Homo sapiens) (UniProt P04278); assay: Relative binding affinity against sex steroid binding protein (SBP)
T3 sequence (whole entry): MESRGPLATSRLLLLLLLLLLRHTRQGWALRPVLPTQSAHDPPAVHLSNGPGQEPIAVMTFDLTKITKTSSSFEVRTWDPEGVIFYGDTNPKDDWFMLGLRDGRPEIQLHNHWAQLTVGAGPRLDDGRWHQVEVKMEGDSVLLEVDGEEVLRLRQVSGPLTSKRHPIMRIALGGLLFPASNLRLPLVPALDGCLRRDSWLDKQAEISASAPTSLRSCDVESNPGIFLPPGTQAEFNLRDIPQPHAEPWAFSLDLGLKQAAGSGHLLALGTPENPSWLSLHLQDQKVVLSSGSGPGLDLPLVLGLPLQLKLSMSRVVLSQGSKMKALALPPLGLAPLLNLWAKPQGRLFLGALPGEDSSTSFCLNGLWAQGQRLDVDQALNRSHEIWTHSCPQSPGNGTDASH

Rattus norvegicus [27] = assay: Tested in vivo for the biodistribution in rat muscle at 1 hour after intravenous dose of 100 microCi of drug in 10%ethanol saline; type: ADME, organism-based, Muscle tissue
In short: as §1

Rattus norvegicus [28] = assay: Tested in vivo for the biodistribution in rat uterus at 1 hour after intravenous dose of 100 microCi of the drug and 15 micro g of estradiol; type: ADME, organism-based
In short: as §1

Rattus norvegicus [29] = assay: Tested in vivo for the biodistribution in rat uterus/muscle after 3 hours following an intravenous dose of 100 microCi of drug in 10%ethanol saline; type: ADME, organism-based, Muscle tissue
In short: as §2

Rattus norvegicus [30] = assay: Tested in vivo for the biodistribution in rat bone after 3 hours following an intravenous dose of 100 microCi of drug in 10%ethanol saline; type: ADME, organism-based, Bone element
In short: as §3

Rattus norvegicus [31] = assay: Tested in vivo for the biodistribution in rat bone at 1 hour after intravenous dose of 100 microCi of the drug and 15 ug of estradiol; type: ADME, organism-based, Bone element
Rattus norvegicus [32] = assay: Tested in vivo for the biodistribution in rat uterus/blood at 1 hour after intravenous dose of 100 microCi of the drug and 15 ug of estradiol; type: ADME, organism-based
In short: as §2

[33] = biological target: T1, Estrogen receptor (Rattus norvegicus); remark: listed apart in the source
Rattus norvegicus [34] = assay: Tested in vivo for the biodistribution in rat uterus after 3 hours following an intravenous dose of 100 microCi of drug in 10%ethanol saline; type: ADME, organism-based
In short: as §1

Rattus norvegicus [35] = assay: Tested in vivo for the biodistribution in rat kidney after 3 hours following an intravenous dose of 100 microCi of drug in 10%ethanol saline; type: ADME, organism-based
In short: as §3

NSB [1]: 1.04
Injected (Rattus norvegicus [2]): 0.863%
logP [3]: 3.3
Injected (Rattus norvegicus [4]): 2.424%
Injected (Rattus norvegicus [5]): 2.249%
Injected (Rattus norvegicus [6]): 0.906%
Injected (Rattus norvegicus [7]): 16.87%
Injected (Rattus norvegicus [8]): 0.576%
Injected (Rattus norvegicus [9]): 0.752%
Injected (Rattus norvegicus [10]): 12.21%
Injected (Rattus norvegicus [11]): 24.42%
Injected (Rattus norvegicus [12]): 0.337%
Injected (Rattus norvegicus [13]): 0.449%
Injected (Rattus norvegicus [14]): 1.274%
Injected (Rattus norvegicus [15]): 2.412%
Injected (Rattus norvegicus [16]): 2.204%
Injected (Rattus norvegicus [17]): 7.466%
Injected (Rattus norvegicus [18]): 0.133%
Injected (Rattus norvegicus [19]): 0.206%
Injected (Rattus norvegicus [20]): 0.608%
Injected (Rattus norvegicus [21]): 2.159%
relative binding affinity (RBA) [22]: 22
Injected (Rattus norvegicus [23]): 0.358%
Injected (Rattus norvegicus [24]): 0.22%
Injected (Rattus norvegicus [25]): 0.122%
relative binding affinity (RBA) [26]: 0.589
Injected (Rattus norvegicus [27]): 0.307%
Injected (Rattus norvegicus [28]): 0.533%
Injected (Rattus norvegicus [29]): 32.37%
Injected (Rattus norvegicus [30]): 0.557%
Injected (Rattus norvegicus [31]): 0.635%
Injected (Rattus norvegicus [32]): 0.92%
BSI [33]: 27
Injected (Rattus norvegicus [34]): 4.31%
Injected (Rattus norvegicus [35]): 0.376%
Compound: C#C[C@]1(O)[C@@H](F)C[C@H]2[C@@H]3CCc4cc(O)ccc4[C@H]3CC[C@@]21C
